Measured values taken from ChEMBL document CHEMBL4229360, “Antimalarial agents against both sexual and asexual parasites stages: structure-activity relationships and biological studies of the Malaria Box compound 1-[5-(4-bromo-2-chlorophenyl)furan-2-yl]-N-[(piperidin-4-yl)methyl]methanamine (MMV019918) and analogues” (Eur J Med Chem, 2018).
Active and inactive are the calls of the source. The calls are words filed in the database; no cut-off is given here.

Tests used:
[1] = Cardiotoxicity in Langendorff perfused Wistar rat heart assessed as frequency of heart rate at 10 uM by electrocardiography (reference value: 247.05 to 275.90 bpm); assay type: toxicity, tissue-based
[2] = Cardiotoxicity in Langendorff perfused Wistar rat heart assessed as reduction of left ventricular pressure; assay type: toxicity, tissue-based
[3] = Cardiotoxicity in Langendorff perfused Wistar rat heart assessed as frequency of heart rate at 3 uM by electrocardiography (reference value: 247.05 to 275.90 bpm); assay type: toxicity, tissue-based
[4] = molecular target: T1, Phosphoethanolamine N-methyltransferase (Plasmodium falciparum, UniProt Q8IDQ9); assay: Inhibition of plasmodium falciparum phosphoethanolamine N-methyltransferase expressed in Escherichia coli using phosphoethanolamine as substrate and [methyl-14C] SAM by radiochemical assay
T1 sequence (Q8IDQ9 whole entry): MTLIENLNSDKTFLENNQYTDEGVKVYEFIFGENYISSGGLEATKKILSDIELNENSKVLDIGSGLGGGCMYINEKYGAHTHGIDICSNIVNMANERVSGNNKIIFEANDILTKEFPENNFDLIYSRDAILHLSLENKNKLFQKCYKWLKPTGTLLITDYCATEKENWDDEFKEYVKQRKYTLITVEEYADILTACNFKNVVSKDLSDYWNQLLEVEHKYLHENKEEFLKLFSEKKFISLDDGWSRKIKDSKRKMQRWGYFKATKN
Procedure, shortened: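 Recombinant PfPMT purified from E. coli, 2 μg per 100 μL reaction. Buffer 0.1 M HEPES-KOH pH 8.0, 2 mM Na2EDTA, 10% glycerol, 5% DMSO, with 30 μM SAM (100 nCi [methyl-14C]SAM) and 55 μM phosphoethanolamine; radiochemical read-out.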

[5] = Cardiotoxicity in Langendorff perfused Wistar rat heart assessed as QTc interval time at 0.1 uM by electrocardiography (reference value: 76.45 to 80.07 milliseconds); assay type: toxicity, tissue-based
[6] = Cardiotoxicity in Langendorff perfused Wistar rat heart assessed as cycle length interval time at 3 uM by electrocardiography (reference value: 217.15 to 242.23 milliseconds); assay type: toxicity, tissue-based
[7] = Cardiotoxicity in Langendorff perfused Wistar rat heart assessed as QRS interval time at 3 uM by electrocardiography (reference value: 13.31 to 14.35 milliseconds); assay type: toxicity, tissue-based
[8] = molecular target: T2, Voltage-dependent L-type calcium channel subunit alpha-1C (Rattus norvegicus, UniProt P22002); assay: Inhibition of CaV1.2 channel in rat tail artery myocytes assessed as reduction in Ba2+ current at -50 mV holding potential by whole-cell patch-clamp assay; assay type: cell-based
T2 sequence (P22002 whole entry): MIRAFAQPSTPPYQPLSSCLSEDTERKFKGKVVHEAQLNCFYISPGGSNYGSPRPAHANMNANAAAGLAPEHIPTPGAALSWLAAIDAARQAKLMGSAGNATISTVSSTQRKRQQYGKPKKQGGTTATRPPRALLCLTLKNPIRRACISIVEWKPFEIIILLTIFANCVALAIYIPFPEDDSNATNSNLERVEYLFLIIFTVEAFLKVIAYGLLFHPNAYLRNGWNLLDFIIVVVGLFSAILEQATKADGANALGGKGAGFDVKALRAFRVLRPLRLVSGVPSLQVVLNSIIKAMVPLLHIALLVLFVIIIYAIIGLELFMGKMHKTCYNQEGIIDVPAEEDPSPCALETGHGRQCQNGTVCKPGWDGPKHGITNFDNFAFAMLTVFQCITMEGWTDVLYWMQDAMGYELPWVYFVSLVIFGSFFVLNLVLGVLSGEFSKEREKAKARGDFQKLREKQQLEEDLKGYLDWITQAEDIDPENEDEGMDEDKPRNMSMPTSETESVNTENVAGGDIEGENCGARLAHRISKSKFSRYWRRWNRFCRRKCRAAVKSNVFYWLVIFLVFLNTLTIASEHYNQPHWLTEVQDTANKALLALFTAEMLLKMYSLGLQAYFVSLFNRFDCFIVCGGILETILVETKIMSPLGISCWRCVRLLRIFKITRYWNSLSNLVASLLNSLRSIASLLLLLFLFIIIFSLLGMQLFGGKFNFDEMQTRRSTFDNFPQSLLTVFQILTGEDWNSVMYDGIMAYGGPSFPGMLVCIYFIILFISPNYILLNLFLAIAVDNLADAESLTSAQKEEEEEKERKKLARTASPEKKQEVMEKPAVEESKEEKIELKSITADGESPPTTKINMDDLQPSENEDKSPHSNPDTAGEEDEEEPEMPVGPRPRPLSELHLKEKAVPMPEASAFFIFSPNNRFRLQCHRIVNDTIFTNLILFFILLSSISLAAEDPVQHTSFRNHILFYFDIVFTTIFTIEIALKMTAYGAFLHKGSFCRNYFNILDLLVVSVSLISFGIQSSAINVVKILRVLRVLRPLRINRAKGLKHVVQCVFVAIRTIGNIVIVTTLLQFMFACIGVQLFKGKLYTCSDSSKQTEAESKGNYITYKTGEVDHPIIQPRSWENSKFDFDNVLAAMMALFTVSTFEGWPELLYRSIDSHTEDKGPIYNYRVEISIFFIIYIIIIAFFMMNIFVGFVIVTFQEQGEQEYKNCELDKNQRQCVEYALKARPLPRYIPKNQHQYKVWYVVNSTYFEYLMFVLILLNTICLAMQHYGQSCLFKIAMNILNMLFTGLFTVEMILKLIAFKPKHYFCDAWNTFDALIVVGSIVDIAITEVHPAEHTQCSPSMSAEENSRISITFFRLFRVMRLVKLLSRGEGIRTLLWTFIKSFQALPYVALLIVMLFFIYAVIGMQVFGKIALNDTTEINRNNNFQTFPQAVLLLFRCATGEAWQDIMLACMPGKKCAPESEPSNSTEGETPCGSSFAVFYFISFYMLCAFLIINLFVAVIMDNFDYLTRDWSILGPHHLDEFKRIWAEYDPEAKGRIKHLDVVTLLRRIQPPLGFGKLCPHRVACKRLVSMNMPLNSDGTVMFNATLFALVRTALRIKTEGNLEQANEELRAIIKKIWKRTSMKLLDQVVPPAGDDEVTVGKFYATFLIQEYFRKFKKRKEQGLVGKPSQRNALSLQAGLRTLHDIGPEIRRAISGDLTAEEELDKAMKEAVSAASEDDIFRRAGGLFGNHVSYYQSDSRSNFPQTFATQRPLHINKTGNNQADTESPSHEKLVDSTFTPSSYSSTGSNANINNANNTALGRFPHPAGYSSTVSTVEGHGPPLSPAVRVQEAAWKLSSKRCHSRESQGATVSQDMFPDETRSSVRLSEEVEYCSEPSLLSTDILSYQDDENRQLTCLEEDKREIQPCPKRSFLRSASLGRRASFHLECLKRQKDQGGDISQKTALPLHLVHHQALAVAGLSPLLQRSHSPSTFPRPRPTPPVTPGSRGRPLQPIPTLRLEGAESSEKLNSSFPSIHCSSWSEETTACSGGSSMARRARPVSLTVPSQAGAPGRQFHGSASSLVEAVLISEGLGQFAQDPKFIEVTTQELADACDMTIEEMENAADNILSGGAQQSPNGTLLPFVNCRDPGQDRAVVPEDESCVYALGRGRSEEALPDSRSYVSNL
Procedure, shortened: (§1)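 Freshly isolated rat tail artery smooth muscle cells (collagenase digestion), whole-cell patch clamp at 20–22 °C. External solution: 5 mM Ba2+, 30 mM TEA; Cs+-based internal solution, pH 7.4. Currents from 250-ms pulses to 0 mV from Vh −50 mV at 0.067 Hz, after 7–10 min stabilisation. Leak corrected with 10 μM nifedipine. Peak current as % of control; n = 3–6 cells from ≥3 animals.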

[9] = Cardiotoxicity in Langendorff perfused Wistar rat heart assessed as PQ interval time at 1 uM by electrocardiography (reference value: 41.13 to 42.63 milliseconds); assay type: toxicity, tissue-based
[10] = Cardiotoxicity in Langendorff perfused Wistar rat heart assessed as frequency of heart rate at 1 uM by electrocardiography (reference value: 247.05 to 275.90 bpm); assay type: toxicity, tissue-based
[11] = molecular target: T2, Voltage-dependent L-type calcium channel subunit alpha-1C; assay: Inhibition of CaV1.2 channel in rat tail artery myocytes assessed as reduction in Ba2+ current at 30 uM at -50 mV holding potential by whole-cell patch-clamp assay; assay type: cell-based; procedure, shortened: as §1
Plasmodium berghei = assay: Antimalarial activity against liver stage form of mCherry expressing Plasmodium berghei ANKA sporozoites infected in mouse primary hepatocytes assessed as reduction in parasite size at 0.0625 to 4 uM administered 2 hrs post infection and measured after 48 hrs post infection with medium change at 24 hrs post infection by fluorescent microscopic analysis; assay type: functional, organism-based
Procedure, shortened: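 Parasite number and size in unfixed cells by automated microscopy at 48 hpi. Detached cells collected at 65 hpi, counted by fluorescence microscopy, expressed as % of 48 h parasite number. n = 4; one-way ANOVA with Dunnett's test.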

[12] = Cardiotoxicity in Langendorff perfused Wistar rat heart assessed as cycle length interval time at 0.1 uM by electrocardiography (reference value: 217.15 to 242.23 milliseconds); assay type: toxicity, tissue-based
[13] = Cardiotoxicity in Langendorff perfused Wistar rat heart assessed as QRS interval time at 10 uM by electrocardiography (reference value: 13.31 to 14.35 milliseconds); assay type: toxicity, tissue-based
[14] = Cardiotoxicity in Langendorff perfused Wistar rat heart assessed as QRS interval time at 1 uM by electrocardiography (reference value: 13.31 to 14.35 milliseconds); assay type: toxicity, tissue-based
[15] = Cardiotoxicity in Langendorff perfused Wistar rat heart assessed as cycle length interval time at 10 uM by electrocardiography (reference value: 217.15 to 242.23 milliseconds); assay type: toxicity, tissue-based

Clc1ccc(-c2ccc(CNCC3CCNCC3)o2)c(-c2ccccc2)c1
Activity [1]: 259.41 bpm
Activity [2]: Dose-dependent effect
Activity [3]: 276.4 bpm
IC50 [4]: 44.3 µM
Time [5]: 74.92 ms
Time [6]: 216.73 ms
Time [7]: 14.65 ms
IC50 [8]: 3.3 µM
inhibition (INH) ([8]; rat): Dose-dependent effect
Time [9]: 41.59 ms
Activity [10]: 275.47 bpm
inhibition (INH) [11]: Active
Activity (Plasmodium berghei): inactive
Time [12]: 218.32 ms
Time [13]: 17.91 ms
Time [14]: 13.7 ms
Time [15]: 232.2 ms
